Experiment [1] has as its system Beta-hexosaminidase (Homo sapiens). In words: Inhibition of human Placental beta-N-acetylglucosaminidase at 1000 uM.
Experiment [2] deals with T1, Alpha-N-acetylgalactosaminidase (Gallus gallus) (UniProt Q90744).
T1 sequence (whole entry): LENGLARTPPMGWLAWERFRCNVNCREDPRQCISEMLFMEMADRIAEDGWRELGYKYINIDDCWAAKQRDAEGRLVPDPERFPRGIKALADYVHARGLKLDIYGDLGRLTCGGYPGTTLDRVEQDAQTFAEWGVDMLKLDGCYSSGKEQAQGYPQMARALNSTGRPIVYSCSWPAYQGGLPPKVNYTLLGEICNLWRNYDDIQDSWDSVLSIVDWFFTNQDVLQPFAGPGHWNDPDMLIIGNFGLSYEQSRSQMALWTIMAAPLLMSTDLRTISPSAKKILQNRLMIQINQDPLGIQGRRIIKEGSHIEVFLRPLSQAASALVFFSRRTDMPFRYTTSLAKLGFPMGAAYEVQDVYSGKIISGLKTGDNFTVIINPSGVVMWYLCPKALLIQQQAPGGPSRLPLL
Nature of the experiment: Inhibition of chicken liver alpha-N-acetylgalactosaminidase at 1000 uM. Put shortly:
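Chicken liver α-N-acetylgalactosaminidase at pH 4.0. The reaction (1 mL) holds 2 mM p-nitrophenyl glycoside and an appropriate amount of enzyme. It is stopped by 2 mL of 400 mM Na₂CO₃, and p-nitrophenol release is quantified at 400 nm.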

A short description of experiment [3]: Inhibition of bovine kidney beta-N-acetylglucosaminidase at 1000 uM. It is filed as functional. Particulars: Bos taurus. Put shortly:
(§1)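 β-N-Acetylglucosaminidase from bovine kidney, pH 4.5. The substrate is a p-nitrophenyl glycoside at 2 mM, with an appropriate amount of enzyme in a 1 mL mixture. The reaction is quenched with 2 mL of 400 mM Na₂CO₃, and p-nitrophenol is measured at 400 nm.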

Another experiment is filed under the species Bos taurus. In words: Inhibition of bovine liver beta-glucuronidase at 1000 uM. Put shortly: (§2)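 Enzyme from bovine liver, run at pH 5.0. A p-nitrophenyl glycoside substrate (2 mM) is used in a 1 mL reaction with an appropriate amount of enzyme. Termination is by 2 mL of 400 mM Na₂CO₃, with spectrophotometric detection of liberated p-nitrophenol at 400 nm.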

A further experiment relates to Escherichia coli. Nature of the experiment: Inhibition of Escherichia coli beta-glucuronidase at 1000 uM. The method in brief: (§3)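 E. coli β-glucuronidase assayed at pH 6.8 in a 1 mL mixture containing 2 mM p-nitrophenyl glycoside substrate and an appropriate amount of enzyme. The reaction is stopped with 2 mL of 400 mM Na₂CO₃, and released p-nitrophenol is read at 400 nm.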

The nature of experiment [4]: Inhibition of bovine liver beta-glucuronidase. More on the design: species or system Bos taurus. The method in brief:
as §2

A short description of experiment [5]: Inhibition of Escherichia coli beta-glucuronidase. The method in brief: as §3
The nature of experiment [6]: Inhibition of bovine kidney beta-N-acetylglucosaminidase. On the set-up: species or system Bos taurus. The method in brief: as §1
For experiment [7], the target named is Beta-hexosaminidase (Homo sapiens). Nature of the experiment: Inhibition of human Placental beta-N-acetylglucosaminidase.

As a reminder, the inhibition is the change of the read-out against control, counted positive when it falls. `O=C(O)[C@@H]1NCCC[C@H]1O`: the inhibition was 25% in experiment [1], 1.3% in [2], 0.62% in the experiment listed under Bos taurus and 20% in the experiment with Escherichia coli. This compound also had an inhibition at 1000 µM in experiment [3] of 32%.

In the case of `O=C(O)[C@H]1NC[C@@H](O)[C@H](O)[C@@H]1O`, the inhibition in [1] came out at 42%; in [2] it was 11%; in the experiment filed under Bos taurus, 20%; with Escherichia coli, 1.1%. Further, at 1000 µM the inhibition in experiment [3] was 17%.

With `O=C(O)[C@@H]1NCC=C[C@H]1O`, the inhibition in [1] amounted to 14%; in [2] it was 3.2%; in the experiment filed under Bos taurus it was 0.2%; in the experiment on Escherichia coli, 0.9%. In experiment [3], this compound registered an inhibition at 1000 µM of 15%.

`O=C(O)[C@H]1NC[C@H](O)[C@H](O)[C@@H]1O`: the inhibition in [1] is 26%; in experiment [2], 4.5%; in the experiment listed under Bos taurus, 2.1%; in the experiment on Escherichia coli, 0.6%. Also, at 1000 µM the inhibition in [3] was 14%.

Consider `O=C(O)[C@@H]1NCC=C[C@@H]1O`, for which the inhibition in experiment [1] stood at 14%; in experiment [2], 1.3%; in the experiment filed under Bos taurus, 10%; in the experiment with Escherichia coli it was 0.9%. Also, the inhibition at 1000 µM in experiment [3] was 0.8%.

As for `O=C(O)[C@H]1NC[C@H](O)[C@H](O)[C@H]1O`, the inhibition came out at 7.6% in experiment [1], 21% in experiment [2], 8.8% in the experiment listed under Bos taurus and 2.3% with Escherichia coli. The compound also yielded an inhibition at 1000 µM in [3] of 5.5%.

Consider `O=C(O)[C@H]1NCCC[C@@H]1O`, for which the inhibition in [1] amounted to 36%; in experiment [2], 5.2%; in the experiment filed under Bos taurus, 0.89%; in the experiment on Escherichia coli it was 31%. The compound also yielded an inhibition at 1000 µM in [3] of 38%.

As usually defined, the IC50 is the concentration that gives 50% inhibition. High values mean weaker potency, low ones greater potency. As a reminder, the Ki is the dissociation constant of the complex between target and ligand, obtained from inhibition or displacement. Turning to `O=C(O)[C@H]1NC[C@H](O)[C@@H](O)[C@@H]1O`, the values for the IC50 in experiment [4] and in experiment [5] were 70 µM and 215 µM, respectively. In addition, the inhibition amounted to 43% in experiment [1], 0.2% in experiment [2], 95% in the experiment listed under Bos taurus and 72% with Escherichia coli. This compound came in with a Ki in experiment [5] of 400 µM. The compound further had an inhibition at 1000 µM in experiment [3] of 13%.

In the case of `O=C(O)[C@@H]1NC[C@H](O)[C@@H](O)[C@@H]1O`, the inhibition in [1] came to 5.4%; in experiment [2], 3.4%; in the experiment listed under Bos taurus, 15.8%; in the experiment on Escherichia coli, 4.2%. In [3], this compound yielded an inhibition at 1000 µM of 4.4%.

For `O=C(O)[C@H]1NC[C@@H](O)[C@@H](O)[C@@H]1O`, the inhibition in experiment [1] was 28%; in experiment [2] it was 3.8%; in the experiment listed under Bos taurus, 14%; in the experiment with Escherichia coli, 1%. For the same compound, testing at 1000 µM in experiment [3] gave an inhibition of 0.5%.

Regarding `O=C(O)[C@@H]1NCCC[C@@H]1O`, the inhibition in experiment [1] was found to be 46%; in [2], 3.2%; in the experiment listed under Bos taurus, 15%; with Escherichia coli, 23%. Further, in experiment [3], the inhibition at 1000 µM stood at 47%.

On to `O=C(O)[C@@H]1NC[C@@H](O)[C@H](O)[C@@H]1O`, for which the inhibition in [1] is 0.8%; in experiment [2], 10%; in the experiment filed under Bos taurus, 7.1%; in the experiment with Escherichia coli, 6.3%. In [3], this compound yielded an inhibition at 1000 µM of 0.5%.

With `O=C(O)[C@@H]1NC[C@H](O)[C@H](O)[C@H]1O`, the inhibition in [1] amounted to 39%; in experiment [2] it was 4.4%; in the experiment listed under Bos taurus, 12%; with Escherichia coli, 2.6%. The compound further showed an inhibition at 1000 µM in [3] of 18%.

Turning to `O=C(O)[C@H]1NCC=C[C@H]1O`, the inhibition in experiment [1] came to 17%; in experiment [2] it was 0.2%; in the experiment filed under Bos taurus, 8.6%; in the experiment on Escherichia coli, 3.3%. Besides, in experiment [3], 1000 µM produced 7.3% inhibition.

On to `O=C(O)[C@H]1NCCC[C@H]1O`, for which the inhibition in experiment [1] was 30%; in experiment [2], 2.5%; in the experiment filed under Bos taurus, 0.18%; in the experiment with Escherichia coli, 24%. This compound yielded an inhibition at 1000 µM in [3] of 20%.

For the compound `O=C(O)[C@H]1NC[C@H](O)[C@@H](O)[C@H]1O`, inhibition in experiment [4] was half-maximal at 86 µM (IC50). For the same compound, the inhibition in experiment [1] was found to be 2.6%; in [2], 31%; in the experiment filed under Bos taurus it was 87%; with Escherichia coli, 21%. Further, the inhibition at 1000 µM in experiment [3] is 1.9%.

Take `O=C(O)[C@H]1NCC=C[C@@H]1O`: the IC50 in experiment [6] was 720 µM; in experiment [7], 750 µM. The inhibition was 60% in [1], 25% in experiment [2], 19% in the experiment filed under Bos taurus and 2% in the experiment on Escherichia coli. This compound displayed an inhibition at 1000 µM in experiment [3] of 58%.

`O=C(O)[C@@H]1NC[C@@H](O)[C@@H](O)[C@H]1O`: the inhibition in [1] was 26%; in [2], 8.2%; in the experiment filed under Bos taurus, 3.1%; in the experiment on Escherichia coli it was 1.3%. The inhibition at 1000 µM in experiment [3] stood at 10%.

On to `O=C(O)[C@H]1NC[C@@H](O)[C@H](O)[C@H]1O`, for which the inhibition in [1] amounted to 6.3%; in experiment [2], 4.2%; in the experiment listed under Bos taurus, 17.5%; in the experiment on Escherichia coli, 2.6%. Moreover, the inhibition at 1000 µM in experiment [3] amounted to 4.8%.

As to `O=C(O)[C@@H]1NC[C@H](O)[C@@H](O)[C@H]1O`, the inhibition in experiment [1] is 42%; in [2] it was 4%; in the experiment filed under Bos taurus it was 6.8%; in the experiment on Escherichia coli, 5.2%. In experiment [3], this compound came in with an inhibition at 1000 µM of 27%.

Consider `O=C(O)[C@@H]1NC[C@@H](O)[C@@H](O)[C@@H]1O`, for which the inhibition in experiment [1] is 2.1%; in experiment [2], 7.2%; in the experiment listed under Bos taurus it was 9.4%; with Escherichia coli, 1.2%. For the same compound, the inhibition at 1000 µM in [3] came out at 1.7%.

For the compound `O=C(O)[C@@H]1NC[C@@H](O)[C@H](O)[C@H]1O`, the inhibition turned out to be 50% in experiment [1], 1.3% in [2], 2.7% in the experiment filed under Bos taurus and 5.4% with Escherichia coli. Moreover, testing at 1000 µM in experiment [3] gave an inhibition of 11%.
